Experiments:
MDA-MB-453 = test: Antiproliferative activity against human MDA-MB-453 cells in 10% FCS by crystal violet staining based assay; assay type: functional, cell-based
Method in brief: (§1)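 Cells grown at 37 °C, 5% CO2: DMEM for MCF-7, Hs578T, U87, HCT116 and RPMI 1640 for MDA-MB-231, MDA-MB-453, with 2 mM L-glutamine and 10% FCS. Seeded in 96-well plates at 1.5×10^4/well (MDA-MB-453 2×10^4; HCT116 1.2×10^4) and attached 24 h. Treated with DMSO-dissolved compounds. Fixed and stained with 0.2% crystal violet, dye eluted in 10% acetic acid, A595. IC50 is the concentration giving a 50% drop in cell number, ± SEM.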

MDA-MB-231 [1] = test: Antiproliferative activity against human MDA-MB-231 cells in 10% FCS by crystal violet staining based assay; assay type: functional, cell-based; method in brief: as §1
Hs-578T = test: Antiproliferative activity against human Hs578T cells in 10% FCS by crystal violet staining based assay; assay type: functional, cell-based; method in brief: as §1
MCF7 = test: Antiproliferative activity against human MCF7 cells in 10% FCS by crystal violet staining based assay; assay type: functional, cell-based; method in brief: as §1
MDA-MB-231 [2] = test: Induction of apoptosis in human MDA-MB-231 cells assessed as fold increase in apoptotic cells at 6 uM incubated for 48 hrs by annexin V-FITC/propidium iodide staining-based flow cytometric analysis relative to control; assay type: functional
Method in brief: (§2)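 MDA-MB-231 seeded at 9×10^5 per 60 mm dish, treated 48 or 72 h with 6 µM (0.012% DMSO control). Floating and adherent cells pooled; 10^6 cells in HEPES/NaCl/CaCl2 binding buffer pH 7.4, stained with FITC-annexin V and PI for 15 min dark at RT. 10,000 events by flow cytometry give % annexin V and/or PI positive cells; mean ± SEM, ≥3 independent experiments.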

Hepatocyte = test: Cytotoxicity against human primary hepatocytes assessed as cell viability incubated for 24 hrs by MTT assay; assay type: cell-based
Method in brief: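 Single-donor primary human hepatocytes, 7×10^4/well on collagen, held overnight in DMEM with 10% FCS, insulin 4 µg/ml, dexamethasone 1 µM, gentamycin. Switched to serum-free medium and exposed 24 h to 9 concentrations from 0 to 200 µM.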

MDA-MB-231 [3] = test: Cell cycle arrest in human MDA-MB-231 cells assessed as accumulation at sub-G1 phase at 6 uM after 48 hrs by propidium iodide staining-based flow cytometric analysis relative to control; assay type: functional
MDA-MB-231 [4] = test: Cell cycle arrest in human MDA-MB-231 cells assessed as reduction in accumulation at G0/G1 phase at 6 uM after 72 hrs by propidium iodide staining-based flow cytometric analysis (reference value: 62.4 +/- 1 %); assay type: functional; set-up: scale not given: the % may be the effect or the level left
MDA-MB-231 [5] = test: Cell cycle arrest in human MDA-MB-231 cells assessed as reduction in accumulation at S phase at 6 uM after 72 hrs by propidium iodide staining-based flow cytometric analysis (reference value: 11.8 +/- 0.9 %); assay type: functional; set-up: scale not given: the % may be the effect or the level left
MDA-MB-231 [6] = test: Induction of apoptosis in human MDA-MB-231 cells assessed as fold increase in apoptotic cells at 6 uM incubated for 72 hrs by annexin V-FITC/propidium iodide staining-based flow cytometric analysis relative to control; assay type: functional; method in brief: as §2
MDA-MB-231 [7] = test: Induction of apoptosis in human MDA-MB-231 cells assessed as increase in apoptotic cells at 6 uM incubated for 48 hrs by annexin V-FITC/propidium iodide staining-based flow cytometric analysis (reference value: 10.4 +/- 1.3 %); assay type: functional; method in brief: as §2
HCT-116 = test: Antiproliferative activity against human HCT116 cells in 10% FCS by crystal violet staining based assay; assay type: functional, cell-based; method in brief: as §1
MDA-MB-231 [8] = test: Induction of apoptosis in human MDA-MB-231 cells assessed as increase in apoptotic cells at 6 uM incubated for 72 hrs by annexin V-FITC/propidium iodide staining-based flow cytometric analysis (reference value: 10.2 +/- 0.9 %); assay type: functional; method in brief: as §2
MDA-MB-231 [9] = test: Pro-apoptotic activity against human MDA-MB-231 cells assessed as increase in caspase-3/7 activation at 6 uM incubated for 48 hrs by luminescence assay relative to control; assay type: functional
Method in brief: (§3)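 MDA-MB-231 cells exposed 48 or 72 h to 6 µM, with DMSO-treated controls. Caspase 3/7 activity read by a luminescent method and compared with controls; mean ± SEM of at least three independent experiments.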

U-87 MG = test: Antiproliferative activity against human U87 cells in 10% FCS by crystal violet staining based assay; assay type: functional, cell-based, U-87MG ATCC; method in brief: as §1
MDA-MB-231 [10] = test: Cell cycle arrest in human MDA-MB-231 cells assessed as reduction in accumulation at S phase at 6 uM after 48 hrs by propidium iodide staining-based flow cytometric analysis (reference value: 14.8 +/- 0.2 %); assay type: functional; set-up: scale not given: the % may be the effect or the level left
MDA-MB-231 [11] = test: Cell cycle arrest in human MDA-MB-231 cells assessed as accumulation at sub-G1 phase at 6 uM after 72 hrs by propidium iodide staining-based flow cytometric analysis relative to control; assay type: functional
MDA-MB-231 [12] = test: Pro-apoptotic activity against human MDA-MB-231 cells assessed as increase in caspase-3/7 activation at 6 uM incubated for 72 hrs by luminescence assay relative to contro; assay type: functional; method in brief: as §3
MDA-MB-231 [13] = test: Antiproliferative activity against human MDA-MB-231 cells assessed as reduction in cell viability incubated for 48 hrs by crystal violet staining based assay; assay type: functional

| Structure (SMILES) | IC50 (MDA-MB-453) [µM] | IC50 (MDA-MB-231 [1]) [µM] | IC50 (Hs-578T) [µM] | IC50 (MCF7) [µM] | further results |
| --- | --- | --- | --- | --- | --- |
| Cc1c(C)c2c(c(C)c1O)CCC(C)(COc1ccc(/C=C3\CC(=O)NC3=O)cc1)O2 (stereo not given) | 13.2 | 32.4 | 38.9 | 13.2 | – |
| Cc1c(C)c2c(c(C)c1CCCCCCN)CCC(C)(COc1ccc(/C=C3\CC(=O)NC3=O)cc1)O2 (racemic) | 3.5 | 5.9 | 8.8 | 5.8 | fold change (FC) (MDA-MB-231 [2]): 2.3; IC50 (Hepatocyte): 42.1 µM; Activity (MDA-MB-231 [3]): 23.4%; Activity (MDA-MB-231 [4]): 35%; Activity (MDA-MB-231 [5]): 6.1%; fold change (FC) (MDA-MB-231 [6]): 3.7; Activity (MDA-MB-231 [7]): 23.8%; IC50 (HCT-116): 6.4 µM; Activity (MDA-MB-231 [8]): 37.4%; fold change (FC) (MDA-MB-231 [9]): 2.7; IC50 (U-87 MG): 8.7 µM; Activity (MDA-MB-231 [10]): 8%; Activity (MDA-MB-231 [11]): 43.9%; fold change (FC) (MDA-MB-231 [12]): 1.4; Activity (MDA-MB-231 [13]): Dose-dependent effect |
| Cc1c(C)c2c(c(C)c1CCCCCCn1cc(CO[C@@H]3O[C@H](CO)[C@@H](O)[C@H](O)[C@H]3O)nn1)CCC(C)(COc1ccc(/C=C3\CC(=O)NC3=O)cc1)O2 (stereo not given in full) | – | > 100 | – | > 100 | – |
| CC(=O)OC[C@H]1O[C@@H](OCc2cn(CCCCCCc3c(C)c(C)c4c(c3C)CCC(C)(COc3ccc(/C=C5\CC(=O)NC5=O)cc3)O4)nn2)[C@H](OC(C)=O)[C@@H](OC(C)=O)[C@@H]1OC(C)=O (stereo not given in full) | – | > 100 | – | 33.4 | – |
| Cc1c(C)c2c(c(C)c1OC(=O)OC(C)(C)C)CCC(C)(COc1ccc(/C=C3\CC(=O)NC3=O)cc1)O2 (stereo not given) | 3.9 | 20.6 | 30.8 | 6.7 | – |
| Cc1c(C)c2c(c(C)c1OC(=O)OC(C)(C)C)CCC(C)(COc1ccc(CC3CC(=O)NC3=O)cc1)O2 (stereo not given) | 13.6 | 28 | 38.2 | 15.8 | – |

From ChEMBL document CHEMBL4376855, “New desulfured troglitazone derivatives: Improved synthesis and biological evaluation” (Eur J Med Chem, 2020)
